Results published in ChEMBL document CHEMBL1141286, “Benzochromenones from the marine crinoid Comantheria rotula inhibit hypoxia-inducible factor-1 (HIF-1) in cell-based reporter assays and differentially suppress the growth of certain tumor cell lines” (J Nat Prod, 2007).
The source made the active and inactive calls. No cut-off for these calls is given here.

Assays:
[1] = DPPH radical scavenging activity relative to Trolox; type: functional; design: concentration or dose not given beside the values
Procedure, shortened: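 Compounds were made up as DMSO stocks and diluted in isopropanol to a final 10 μM. Each was mixed with DPPH in isopropanol at 10 μM or 30 μM DPPH, and absorbance was read at 515 nm. Scavenging was calculated as [1 − OD515(compound)/OD515(control)] × 100, then expressed as a percentage of Trolox activity. One experiment was run in triplicate.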

UACC-257 = test: Growth inhibition of human UACC257 cells; type: functional
[2] = Inhibition of 1,10-phenanthroline-induced HIF1 activation in T47D cells by TK-luciferase assay; type: cell-based; conditions: Homo sapiens
Procedure, shortened: (§1)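 HIF-1 reporter (pHRE-TK-Luc) assays in transfected PC-3 or T47D cells; HIF-1 induced by hypoxia or by the hypoxia mimetic 1,10-phenanthroline (10 μM); compounds at half-log concentrations; luciferase activity measured; IC50 from experiments in triplicate.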

A549 = test: Growth inhibition of human A549 cells; type: functional
COLO 205 = test: Growth inhibition of human COLO205 cells; type: functional
A498 = test: Growth inhibition of human A498 cells; type: functional
HOP-92 = test: Growth inhibition of human HOP92 cells; type: functional
PC-3 = test: Growth inhibition of human PC3 cells; type: functional
SK-MEL-28 = test: Growth inhibition of human SK-MEL28 cells; type: functional
[3] = Inhibition of 1,10-phenanthroline-induced HIF1 activation in PC3 cells by TK-luciferase assay; type: cell-based; conditions: Homo sapiens, PC-3; procedure, shortened: as §1
[4] = Growth inhibition of human OVACAR3 cells; type: functional
CCRF-CEM = test: Growth inhibition of human CCRF-CEM cells; type: functional
SR = test: Growth inhibition of human SR cells; type: functional
SK-MEL-2 = test: Growth inhibition of human SK-MEL2 cells; type: functional
SK-OV-3 = test: Growth inhibition of human SK-OV3 cells; type: functional
SW-620 = test: Growth inhibition of human SW620 cells; type: functional
DU-145 = test: Growth inhibition of human DU145 cells; type: functional
ACHN = test: Growth inhibition of human ACHN cells; type: functional
Malme-3M = test: Growth inhibition of human MALME-3M cells; type: functional
SF-268 = test: Growth inhibition of human SF268 cells; type: functional
OVCAR-4 = test: Growth inhibition of human OVACAR4 cells; type: functional
HCT-15 = test: Growth inhibition of human HCT15 cells; type: functional
SK-MEL-5 = test: Growth inhibition of human SK-MEL5 cells; type: functional
EKVX = test: Growth inhibition of human EKVX cells; type: functional
SF-539 = test: Growth inhibition of human SF539 cells; type: functional
SF-295 = test: Growth inhibition of human SF295 cells; type: functional
T47D [5] = test: Inhibition of 1,10-phenanthroline-induced VEGF protein secretion in human T47D cells at 10 uM after 16 hrs by ELISA; type: functional, cell-based
Procedure, shortened: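 T47D cells stimulated with 1,10-phenanthroline, compound at 10 μM; secreted VEGF in conditioned media by ELISA, normalized to cell-lysate protein.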

786-0 = test: Growth inhibition of human 786-0 cells; type: functional
M14 = test: Growth inhibition of human M14 cells; type: functional
NCI-H522 = test: Growth inhibition of human NCI-H522 cells; type: functional
HCT-116 = test: Growth inhibition of human HCT116 cells; type: functional
OVCAR-8 = test: Growth inhibition of human OVACAR8 cells; type: functional
T47D [6] = test: Growth inhibition of human T47D cells; type: functional
NCI-H460 = test: Growth inhibition of human NCI-H460 cells; type: functional
KM12 = test: Growth inhibition of human KM12 cells; type: functional
MCF7 = test: Growth inhibition of human MCF7 cells; type: functional
UACC-62 = test: Growth inhibition of human UACC62 cells; type: functional
NCI/ADR-RES = test: Growth inhibition of human NCI/ADR-RES cells; type: functional
HT-29 = test: Growth inhibition of human HT29 cells; type: functional
IGROV-1 = test: Growth inhibition of human IGROV1 cells; type: functional
[7] = read-out: Log LC50 (the source's name) (converted)

COc1cc(O)cc2cc3oc(C)cc(=O)c3c(O)c12
Activity [1]: 40%
GI50 (UACC-257): 45.7 µM
LC50 (UACC-257): > 100 µM
TGI (UACC-257; read-out: Log TGI (converted)): > 100 µM
IC50 [2]: 0.9 µM
GI50 (A549): 29.5 µM
CC50 (A549; [7]): > 100 µM
TGI (A549; read-out: Log TGI (converted)): > 100 µM
GI50 (COLO 205): 20.4 µM
CC50 (COLO 205; [7]): > 100 µM
TGI (COLO 205; read-out: Log TGI (converted)): 55 µM
GI50 (A498): 0.617 µM
LC50 (A498): > 100 µM
TGI (A498; read-out: Log TGI (converted)): 11.7 µM
GI50 (HOP-92): 30.9 µM
CC50 (HOP-92; [7]): > 100 µM
TGI (HOP-92; read-out: Log TGI (converted)): > 100 µM
GI50 (PC-3): 32.4 µM
LC50 (PC-3): > 100 µM
TGI (PC-3; read-out: Log TGI (converted)): > 100 µM
GI50 (SK-MEL-28): 24 µM
CC50 (SK-MEL-28; [7]): > 100 µM
TGI (SK-MEL-28; read-out: Log TGI (converted)): 63.1 µM
IC50 [3]: 2.5 µM
GI50 [4]: > 100 µM
CC50 [4, 7]: 22.4 µM
TGI ([4]; read-out: Log TGI (converted)): 91.2 µM
GI50 (CCRF-CEM): 30.2 µM
LC50 (CCRF-CEM): > 100 µM
TGI (CCRF-CEM; read-out: Log TGI (converted)): 100 µM
GI50 (SR): 15.1 µM
CC50 (SR; [7]): > 100 µM
TGI (SR; read-out: Log TGI (converted)): 41.7 µM
GI50 (SK-MEL-2): 4.9 µM
LC50 (SK-MEL-2): > 100 µM
TGI (SK-MEL-2; read-out: Log TGI (converted)): 35.5 µM
GI50 (SK-OV-3): 31.6 µM
LC50 (SK-OV-3): > 100 µM
TGI (SK-OV-3; read-out: Log TGI (converted)): > 100 µM
GI50 (SW-620): 0.295 µM
CC50 (SW-620; [7]): > 100 µM
TGI (SW-620; read-out: Log TGI (converted)): 17 µM
GI50 (DU-145): 21.9 µM
CC50 (DU-145; [7]): > 100 µM
TGI (DU-145; read-out: Log TGI (converted)): 70.8 µM
GI50 (ACHN): 17 µM
CC50 (ACHN; [7]): > 100 µM
TGI (ACHN; read-out: Log TGI (converted)): > 100 µM
GI50 (Malme-3M): 35.5 µM
CC50 (Malme-3M; [7]): > 100 µM
TGI (Malme-3M; read-out: Log TGI (converted)): 95.5 µM
GI50 (SF-268): 30.2 µM
LC50 (SF-268): > 100 µM
TGI (SF-268; read-out: Log TGI (converted)): > 100 µM
GI50 (OVCAR-4): 45.7 µM
LC50 (OVCAR-4): > 100 µM
TGI (OVCAR-4; read-out: Log TGI (converted)): > 100 µM
GI50 (HCT-15): 23.4 µM
CC50 (HCT-15; [7]): > 100 µM
TGI (HCT-15; read-out: Log TGI (converted)): 70.8 µM
GI50 (SK-MEL-5): 0.457 µM
LC50 (SK-MEL-5): 34.7 µM
TGI (SK-MEL-5; read-out: Log TGI (converted)): 12 µM
GI50 (EKVX): 37.2 µM
CC50 (EKVX; [7]): > 100 µM
TGI (EKVX; read-out: Log TGI (converted)): > 100 µM
GI50 (SF-539): 27.5 µM
LC50 (SF-539): > 100 µM
TGI (SF-539; read-out: Log TGI (converted)): 87.1 µM
GI50 (SF-295): 30.2 µM
LC50 (SF-295): > 100 µM
TGI (SF-295; read-out: Log TGI (converted)): > 100 µM
Activity (T47D [5]): inactive
GI50 (786-0): 20 µM
LC50 (786-0): > 100 µM
TGI (786-0; read-out: Log TGI (converted)): 50.1 µM
GI50 (M14): 20 µM
LC50 (50% lethal concentration) (M14): > 100 µM
TGI (M14; read-out: Log TGI (converted)): 45.7 µM
GI50 (NCI-H522): 2.19 µM
CC50 (NCI-H522; [7]): 93.3 µM
TGI (NCI-H522; read-out: Log TGI (converted)): 22.9 µM
GI50 (HCT-116): 14.5 µM
CC50 (HCT-116; [7]): 63.1 µM
TGI (HCT-116; read-out: Log TGI (converted)): 30.2 µM
GI50 (OVCAR-8): 27.5 µM
LC50 (OVCAR-8): > 100 µM
TGI (OVCAR-8; read-out: Log TGI (converted)): > 100 µM
GI50 (T47D [6]): 17.8 µM
LC50 (T47D [6]): > 100 µM
TGI (T47D [6]; read-out: Log TGI (converted)): > 100 µM
GI50 (NCI-H460): 19.1 µM
CC50 (NCI-H460; [7]): > 100 µM
TGI (NCI-H460; read-out: Log TGI (converted)): 50.1 µM
GI50 (KM12): 18.6 µM
CC50 (KM12; [7]): 85.1 µM
TGI (KM12; read-out: Log TGI (converted)): 39.8 µM
GI50 (MCF7): 31.6 µM
LC50 (MCF7): > 100 µM
TGI (MCF7; read-out: Log TGI (converted)): > 100 µM
GI50 (UACC-62): 29.5 µM
LC50 (lethal concentration, 50% cell kill) (UACC-62): > 100 µM
TGI (UACC-62; read-out: Log TGI (converted)): > 100 µM
GI50 (NCI/ADR-RES): 22.4 µM
LC50 (concentration killing 50% of cells) (NCI/ADR-RES): > 100 µM
TGI (NCI/ADR-RES; read-out: Log TGI (converted)): > 100 µM
GI50 (HT-29): 29.5 µM
CC50 (HT-29; [7]): > 100 µM
TGI (HT-29; read-out: Log TGI (converted)): > 100 µM
GI50 (IGROV-1): 0.437 µM
CC50 (IGROV-1; [7]): > 100 µM
TGI (IGROV-1; read-out: Log TGI (converted)): 23.4 µM
